Measured values from ChEMBL document CHEMBL4425169 (ACS Med Chem Lett, 2016).

Experiments:
[1] = Drug metabolism in rat hepatocytes assessed as oxidation at 1 uM measured at 120 mins; assay type: ADME, cell-based, Hepatocyte; details: 2 h
[2] = Drug excretion in bile duct cannulated rat urine; assay type: ADME; details: in vivo
Cytochrome P450 2C9 = Cytochrome P450 2C9 (Homo sapiens, UniProt P11712); assay: Reversible inhibition of human CYP2C9; assay type: ADME
[3] = Half life in rhesus monkey at 1 mg/kg, iv or 2 mg/kg, po; assay type: ADME, organism-based, Macaca mulatta; details: in vivo
Rattus norvegicus = assay: Kaliuretic activity in Sprague-Dawley rat at 1 mg/kg via oral gavage administered 30 mins prior to void induction by loading saline measured upto 4 hrs relative to vehicle treated control; assay type: functional
Summary of the method: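 Acute rat diuresis model in male-unspecified Sprague-Dawley rats, single oral dose, urine collected over 4 h. Urine volume, sodium excretion and potassium excretion expressed as fold increase over vehicle-treated controls; n = 5 per group; significance tested against vehicle.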

[4] = Drug metabolism in human hepatocytes assessed as lactone hydrolysis at 1 uM measured at 120 mins; assay type: ADME, cell-based, Hepatocyte; details: read-out: Drug metabolism
[5] = Cardiotoxicity in vagotomized cardiovascular dog model assessed as effect on mean arterial pressure at plasma concentration <= 11.6 uM at 1 to 7 mg/kg, iv administered during three sequential 30 min periods; assay type: toxicity, organism-based, Canis lupus familiaris; details: in vivo, 0.5 h
Summary of the method: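 Anesthetized, vagotomized dogs received IV infusions over sequential periods at 1, 2 and 7 mg/kg (10 mg/kg cumulative). Heart rate, mean arterial pressure and ECG intervals (PR, QRS, QT/QTc) were recorded predose and during each infusion period. Plasma concentrations were measured.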

[6] = target: Somatostatin receptor type 1 (Homo sapiens, UniProt P30872); assay: Inhibition of somatostatin receptor subtype 1 (unknown origin)
Somatostatin receptor type 1, sequence (P30872 whole entry): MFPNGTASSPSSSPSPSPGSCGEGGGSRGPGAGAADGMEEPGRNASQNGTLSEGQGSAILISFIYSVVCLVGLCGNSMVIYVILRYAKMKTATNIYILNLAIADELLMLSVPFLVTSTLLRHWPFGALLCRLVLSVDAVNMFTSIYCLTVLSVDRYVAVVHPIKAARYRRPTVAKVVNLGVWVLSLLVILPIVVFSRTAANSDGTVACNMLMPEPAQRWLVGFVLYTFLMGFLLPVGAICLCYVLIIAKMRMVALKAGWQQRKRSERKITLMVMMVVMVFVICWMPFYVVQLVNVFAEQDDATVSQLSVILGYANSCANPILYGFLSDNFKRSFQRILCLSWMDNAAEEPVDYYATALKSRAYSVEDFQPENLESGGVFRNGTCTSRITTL

Cytochrome P450 3A4 = Cytochrome P450 3A4 (Homo sapiens, UniProt P08684); assay: Reversible inhibition of human CYP3A4; assay type: ADME
Cytochrome P450 3A4, sequence (P08684 whole entry): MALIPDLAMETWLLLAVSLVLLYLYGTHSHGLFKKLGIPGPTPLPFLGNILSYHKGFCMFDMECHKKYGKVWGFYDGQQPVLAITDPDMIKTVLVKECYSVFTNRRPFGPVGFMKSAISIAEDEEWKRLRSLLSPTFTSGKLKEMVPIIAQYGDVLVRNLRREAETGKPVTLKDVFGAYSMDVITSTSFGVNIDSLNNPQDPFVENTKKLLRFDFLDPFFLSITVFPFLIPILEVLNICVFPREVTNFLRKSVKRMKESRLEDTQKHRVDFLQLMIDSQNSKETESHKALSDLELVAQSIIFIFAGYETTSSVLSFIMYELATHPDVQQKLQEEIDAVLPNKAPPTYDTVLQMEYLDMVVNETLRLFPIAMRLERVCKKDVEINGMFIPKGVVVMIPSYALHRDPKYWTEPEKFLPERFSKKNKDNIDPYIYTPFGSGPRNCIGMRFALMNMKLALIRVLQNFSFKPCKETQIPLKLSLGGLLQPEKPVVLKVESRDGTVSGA

[7] = Drug metabolism in human hepatocytes assessed as oxidation at 1 uM measured at 120 mins; assay type: ADME, cell-based, Hepatocyte; details: read-out: Drug metabolism

Cytochrome P450 2C9, sequence (P11712 whole entry): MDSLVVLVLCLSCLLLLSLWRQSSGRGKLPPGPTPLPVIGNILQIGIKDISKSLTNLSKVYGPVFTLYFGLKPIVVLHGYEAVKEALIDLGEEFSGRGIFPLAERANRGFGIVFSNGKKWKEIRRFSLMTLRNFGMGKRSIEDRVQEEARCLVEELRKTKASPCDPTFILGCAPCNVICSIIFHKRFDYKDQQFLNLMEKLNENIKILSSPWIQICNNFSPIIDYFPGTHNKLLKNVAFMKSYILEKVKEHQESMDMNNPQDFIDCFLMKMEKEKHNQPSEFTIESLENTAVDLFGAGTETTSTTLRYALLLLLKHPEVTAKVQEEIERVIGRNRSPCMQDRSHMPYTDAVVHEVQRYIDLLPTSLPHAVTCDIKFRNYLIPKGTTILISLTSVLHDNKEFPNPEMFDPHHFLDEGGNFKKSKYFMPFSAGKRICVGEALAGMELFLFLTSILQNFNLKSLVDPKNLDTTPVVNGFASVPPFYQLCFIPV

Compound: Cc1c([C@@H](O)CN2CCN(C[C@H](O)c3ccc4c(c3C)COC4=O)CC2)ccc2c1COC2=O [MK-7145]
- Drug metabolism [1]: 15 to 37%
- Drug excretion [2]: Metabolite_Detected
- IC50 (Cytochrome P450 2C9): > 50 µM
- half-life [3]: 4 h
- fold change (FC) (Rattus norvegicus): 1.8
- metabolised at 2 h, 1 µM [4]: < 1%
- Activity [5]: Non-Toxic
- IC50 [6]: 2.63 µM
- IC50 (Cytochrome P450 3A4): > 50 µM
- metabolised at 2 h, 1 µM [7]: 15 to 37%
